# Hits are enriched below; roughly 1.7% of the tested compounds scored in any of these assays.
# PfGluPho inh: PfG6PD enzyme inhibitors, primary screen, biochemical, fluorescence intensity, uHTS | glucose-6-phosphate dehydrogenase-6-phosphogluconolactonase (Plasmodium falciparum 3D7) | PfGluPho enzyme, NADPH resazurin-diaphorase fluorescence | inhibition, % at 20 µM | 0.78% of 350,000 active | AID 504690, 2011;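 active = inhibition reaching at least a set limit at 20 µM in the primary screen, cut at about 59% in these data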;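 also: 0% = DMSO wells with substrate and 100% = DMSO wells lacking glucose-6-phosphate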
# Beta2AR agonist: beta2AR agonists driving receptor internalization, primary screen, cell-based, FAP fluorogen, flow cytometry; Beta-2 adrenergic receptor (Homo sapiens), P07550; response, % (concentration not given with the values); 0.43% of 340,000 active; Am2.2-beta2AR cells;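 active = response above a set limit, near 3 SD of response in nonfluorescent compounds, cut at about 42% in these data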
# Target sequence (P07550 whole entry, looked up): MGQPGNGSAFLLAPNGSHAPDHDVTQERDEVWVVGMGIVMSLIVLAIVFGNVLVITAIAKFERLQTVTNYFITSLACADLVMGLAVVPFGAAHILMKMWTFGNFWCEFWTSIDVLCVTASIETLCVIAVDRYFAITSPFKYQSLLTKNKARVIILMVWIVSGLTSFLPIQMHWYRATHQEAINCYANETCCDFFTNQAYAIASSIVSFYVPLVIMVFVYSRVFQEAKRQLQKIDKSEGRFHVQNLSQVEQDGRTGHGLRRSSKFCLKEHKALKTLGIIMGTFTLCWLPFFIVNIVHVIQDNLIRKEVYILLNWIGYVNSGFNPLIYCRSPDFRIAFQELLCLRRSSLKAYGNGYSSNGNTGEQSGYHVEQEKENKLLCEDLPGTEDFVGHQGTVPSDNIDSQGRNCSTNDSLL
# APJ agonist: agonists of human apelin receptor APJ, primary screen, CHO-K1 cells, PathHunter beta-arrestin, luminescence. P35414. 0% DMSO wells, 100% apelin. activation, % at 20 µM. 0.11% of 330,000 active. AID 2520, 2010;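 active = activation more than six SD over the plate average, tested at 20 µM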;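 also: 0% = DMSO alone and 100% = apelin-13 at 10 nM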
#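 Incubation: overnight seeding, 90 min compound at 25 °C, 1 h detection; test system: PathHunter CHO-K1 APJ (AGTRL-1) beta-arrestin reporter cells; amount: 1000 cells/well; doses: one dose, 20 µM compound, 1% DMSO; measured by: beta-gal luminescence; measure: agonist-driven arrestin binding to APJ; benchmarks: negative DMSO alone, positive Apelin-13 at 10 nM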
# CXCR6 inh: CXCR6 receptor inhibitors, primary screen, cell-based, beta-arrestin, luminescence, CHO-K1 PathHunter, 1536-well | inhibition, % at 20 µM | 0.36% of 360,000 active | AID 602244, 2012; in the data active = inhibition above about 34%, passing the limit was not always enough;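 also: antagonist mode with CXCL16 agonist at 10 nM final; 0% = 10 nM CXCL16 with DMSO and 100% = unstimulated wells without agonist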
# CCR6 antag: CCR6 receptor antagonists, primary screen, cell-based, CHO-K1, luminescence, beta-arrestin, uHTS; 0.49% of 340,000 active; inhibition, % at 20 µM; CHO-K1 CCR6 PathHunter beta-arrestin, CCL20-stimulated; C-C chemokine receptor type 6 (Homo sapiens), P51684;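 active = compounds whose inhibition of the agonist-driven luminescence signal at 20 µM reaches about 50%, limit read from the data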;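 also: cells stimulated with CCL20 at 14 nM final; plate controls were DMSO with CCL20 for no effect and DMSO without agonist for full effect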
# APJ antagonist: antagonists of human apelin receptor APJ, primary screen, CHO-K1 cells, beta-arrestin complementation, luminescence | P35414 | 0.32% of 330,000 active | inhibition, % at 20 µM;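 active = inhibition above about 40% at 20 µM, limit read from the data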;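 also: cells challenged with 10 nM apelin-13 agonist together with compound; plate controls were apelin-13 plus DMSO wells for no effect and DMSO wells lacking apelin-13 for full effect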
# APJ antag confirm: APJ antagonists blocking beta-arrestin recruitment, confirmation, cell-based, luminescence, single concentration, uHTS hits; inhibition, % at 20 µM; 66% of 950 active; antagonist mode; AID 2766, 2010; shares compounds with APJ antagonist; in the data active = inhibition above about 50%
# * hit, by the source's call; . = no result shown.
SMILES,PfGluPho inh,Beta2AR agonist,APJ agonist,CXCR6 inh,CCR6 antag,APJ antagonist,APJ antag confirm
Cn1c(=O)cc(SCC(=O)Nc2ccc3c(c2)OCO3)c2ccccc21,-8,-17,6,-6,12,45*,-26
O=C(CCC(=O)N/N=C/c1ccco1)N/N=C/c1ccco1,6,-6,0,2,-6,4,.
Cc1ccc(S(=O)(=O)/N=C(\c2ccccc2)N(C)S(=O)(=O)c2ccc(C)cc2)cc1,55,-10,-2,7,5,15,.
Cc1cc(NC(=O)c2c(F)cccc2Cl)n(-c2nc3ccccc3[nH]2)n1,5,5,-1,-14,61*,55*,27
CCOC(=O)C1(C)CCCN(C(=O)c2ccc(F)cc2Cl)C1 (stereo unspecified),.,.,.,-6,.,.,.
O=C(CCl)c1ccc2[nH]c(=O)oc2c1,-14,-11,-14,8,7,83*,20
Cc1ccc(NC(=O)CN2C(=O)N/C(=C/c3ccc(C)o3)C2=O)cc1,43,3,-4,30,-7,42*,28
COc1ccc(C(C)(C)C)cc1NC(=O)COc1ccc(-c2nnco2)cc1,3,5,-2,-12,22,-3,.
COC(=O)c1cc(=O)nc2sc(-c3cccs3)nn12,8,-2,-3,0,-4,21,.
O=C1CSC(=Nc2ccccc2Cl)N1,7,1,-1,8,-8,6,.
Cc1ccc(C(=O)CNc2cc(C)ccc2C)cc1,-15,0,-16,32,73*,43*,118*
Cc1cccc(C(=O)Nc2scc(-c3ccc(Br)cc3)c2C(=O)O)c1,52,-4,-3,0,-5,19,.
Cc1cc(C)nc(SCc2nc3ccccc3n2C)n1,-12,-7,-2,2,-7,-11,.
CCOc1cc(/C=C2\SC(=O)N(CC(=O)Nc3ccccc3F)C2=O)cc([N+](=O)[O-])c1O,-9,20,-7,28,40,54*,79*
O=C(NNc1ccc(Cl)cc1)c1sccc1Cl,23,-1,-6,8,27,62*,98*
CCN(C(=O)c1ccc(NC(C)=O)cc1)c1ccccc1C,-18,-16,-2,5,-11,6,.
O=[N+]([O-])c1ccccc1OCCOCCOc1cccc2cccnc12,3,1,-1,-2,19,2,.
CCN(CC)CCSc1nnc(Nc2ccccc2)n1-c1ccccc1,11,-1,-2,6,-5,51*,20
O=S(=O)(c1ccc(S(=O)(=O)N2CCCC2)cc1)N1CCCCC1,2,.,2,.,-1,6,.
Oc1c(C(c2ccccc2Cl)N2CCCC2)ccc2cccnc12 (stereo unspecified),-4,11,-7,24,43,56*,56*
Brc1ccc(NCc2cccc3ccccc23)nc1,9,2,-5,-3,15,-12,.
CC(=O)CC1(O)C(=O)Nc2ccccc21 (stereo unspecified),-6,1,-1,-4,7,-3,.
Cc1cc(=O)[nH]c(N=N/C(=N/Nc2ccc(O)cc2)c2ccccc2)n1,-17,-14,-11,23,56*,59*,89*
CC1(C(=O)NS(=O)(=O)c2ccccc2)CCN1C(=O)CC1CC1 (stereo unspecified),.,.,.,-1,.,.,.
CCCCN(C)CCNC(=O)CN1C(=O)CSc2ccc(S(=O)(=O)N3CCCCC3)cc21,-5,-13,-5,-7,15,49*,-27
SMILES,PfGluPho inh,Beta2AR agonist,APJ agonist,CXCR6 inh,CCR6 antag,APJ antagonist,APJ antag confirm
COc1cccc(/C=C2\CC(C)Cc3c2nc2ccccc2c3C(=O)O)c1OC (stereo unspecified),-21,-1,-1,-3,10,49*,-18
CCOC(=O)C1CCN(c2nc(C)nc3c2oc2ccccc23)CC1,9,6,-5,3,3,45*,30
CC1(C)CC(=O)C=C(c2ccc(F)nc2)C1,-8,-4,-3,9,7,4,.
CC(C)Oc1cccc(C(=O)NC(=S)Nc2cccnc2)c1,2,-17,-5,21,38,42*,50*
COc1ccc(N2CC(C(=O)Nc3ccccc3C(=O)NC3CC3)CC2=O)cc1 (stereo unspecified),-10,-12,1,-14,2,41*,7
CC(=O)N/N=C(/c1ccccc1)C(O)c1ccccc1 (stereo unspecified),4,6,0,5,3,43*,-10
CC(=O)c1cccc(NC(=O)N2CCCC(C(=O)c3cc(F)ccc3F)C2)c1 (stereo unspecified),17,-4,-2,-11,7,-17,.
COc1ccccc1NS(=O)(=O)c1cc([N+](=O)[O-])ccc1N/N=C/c1c[nH]c2ccccc12,15,-249,-9,39,50*,56*,91*
CCC(=O)N/N=C/c1ccc(-c2ccc([N+](=O)[O-])cc2)o1,2,-13,-1,7,3,-13,.
O=[N+]([O-])c1ccc(O)c(/C=N/Nc2ccc(Cl)nn2)c1,24,-9,-25,79*,90*,55*,81*
COC(=O)c1ccc(N2CCN(C)CC2)c(NC(=O)c2cccs2)c1,11,-5,-4,0,20,-2,.
Cc1ccc(NC(=O)CCC(=O)OCC(=O)c2ccc(Oc3ccc([N+](=O)[O-])cc3)cc2)cc1,4,-1,-3,6,7,12,.
O=C(N/N=C/c1cccc([N+](=O)[O-])c1O)C(O)(c1ccccc1)c1ccccc1,-23,2,-5,6,22,11,.

# Screening data as filed in PubChem BioAssay.
